Tests used:
A498 = assay: Growth inhibition of A498 cells; format: functional; conditions: Homo sapiens
Outline: (§1)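 Tested in the NCI 60 human tumour cell line screen, which was run by NCI. The value for each line is the GI50, the concentration giving 50% growth inhibition. Results are also shown as a mean graph across the full panel.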

SF-268 = assay: Growth inhibition of SF268 cells; format: functional; conditions: Homo sapiens
ACHN = assay: Growth inhibition of ACHN cells; format: functional; conditions: Homo sapiens
[1] = test system: A2780 (human ovarian cancer); assay: Antiproliferative activity against drug-sensitive human A2780 cells
SN12C = assay: Growth inhibition of SN12C cells; format: functional; conditions: Homo sapiens; outline: as §1
SNB-75 = assay: Growth inhibition of SNB75 cells; format: functional; conditions: Homo sapiens
MCF7 = assay: Growth inhibition of MCF7 cells; format: functional; conditions: Homo sapiens; outline: as §1
UACC-62 = assay: Growth inhibition of UACC62 cells; format: functional; conditions: Homo sapiens
M14 = assay: Growth inhibition of M14 cells; format: functional; conditions: Homo sapiens; outline: as §1
BT-549 = assay: Growth inhibition of BT549 cells; format: functional; conditions: Homo sapiens
MOLT-4 = assay: Growth inhibition of MOLT4 cells; format: functional; conditions: Homo sapiens; outline: as §1
HOP-62 = assay: Growth inhibition of HOP62 cells; format: functional; conditions: Homo sapiens
SF-539 = assay: Growth inhibition of SF539 cells; format: functional; conditions: Homo sapiens; outline: as §1
[2] = Growth inhibition of HS 578T cells; format: functional; conditions: Homo sapiens
HOP-92 = assay: Growth inhibition of HOP92 cells; format: functional; conditions: Homo sapiens
SK-OV-3 = assay: Growth inhibition of SKOV3 cells; format: functional; conditions: Homo sapiens
MDA-MB-231 = assay: Growth inhibition of MDA-MB-231/ATCC cells; format: functional; conditions: Homo sapiens; outline: as §1
KM12 = assay: Growth inhibition of KM12 cells; format: functional; conditions: Homo sapiens
RPMI-8226 = assay: Growth inhibition of RPMI8226 cells; format: functional; conditions: Homo sapiens
T47D = assay: Growth inhibition of T47D cells; format: functional; conditions: Homo sapiens; outline: as §1
SF-295 [3] = assay: (§2) Growth inhibition of SF295 cells; format: functional; conditions: Homo sapiens; outline: as §1
CCRF-CEM = assay: Growth inhibition of CCRF-CEM cells; format: functional; conditions: Homo sapiens; outline: as §1
NCI-H460 = assay: Growth inhibition of NCI-H460 cells; format: functional; conditions: Homo sapiens
CAKI-1 = assay: Growth inhibition of CAKI1 cells; format: functional; conditions: Homo sapiens; outline: as §1
SF-295 [4] = assay: as §2; format: functional; conditions: Homo sapiens; remark: listed apart in the source
HT-29 = assay: Growth inhibition of HT29 cells; format: functional; conditions: Homo sapiens; outline: as §1
U-251 = assay: Growth inhibition of U251 cells; format: functional; conditions: Homo sapiens
[5] = read-out: Log LC50 (the source's name) (converted)

With `COc1cc(/C=C/c2cc(O)c(CC=C(C)C)c(O)c2)cc2c1O[C@]1(C)C[C@@H](O)[C@@H](O)C(C)(C)[C@H]1C2` [SCHWEINFURTHIN E] as the molecule, how does the TGI (A498; read-out: Log TGI (converted)) read?
The TGI was < 10 nM.

And the TGI (A498; read-out: TGI)?
Its TGI is < 10 nM.

What about the GI50 (A498; read-out: pGI50 (converted)) of the same molecule?
Its GI50 is < 10 nM.

What about the GI50 (SF-268) of the same molecule?
The GI50 was 2630 nM.

What about the CC50 (SF-268; [5]) of the same molecule?
The CC50 was > 100000 nM.

What about the TGI (SF-268; read-out: Log TGI (converted)) of the same molecule?
Its TGI is > 100000 nM.

And the GI50 (ACHN)?
Its GI50 is 372 nM.

And the CC50 (ACHN; [5])?
Its CC50 is 13200 nM.

What about the TGI (ACHN; read-out: Log TGI (converted)) of the same molecule?
Its TGI is 3020 nM.

And the IC50 [1]?
Its IC50 is 260 nM.

What about the GI50 (SN12C) of the same molecule?
The GI50 was 2090 nM.

And the CC50 (SN12C; [5])?
The CC50 was 34700 nM.

What about the TGI (SN12C; read-out: Log TGI (converted)) of the same molecule?
The TGI was 7590 nM.

What about the GI50 (SNB-75) of the same molecule?
Its GI50 is 1740 nM.

What about the CC50 (SNB-75; [5]) of the same molecule?
Its CC50 is > 100000 nM.

And the TGI (SNB-75; read-out: Log TGI (converted))?
The TGI was 20000 nM.

What about the GI50 (MCF7) of the same molecule?
Its GI50 is 61.7 nM.

And the CC50 (MCF7; [5])?
Its CC50 is > 100000 nM.

And the TGI (MCF7; read-out: Log TGI (converted))?
The TGI was 26900 nM.

What about the GI50 (UACC-62) of the same molecule?
Its GI50 is < 10 nM.

What about the CC50 (UACC-62; [5]) of the same molecule?
The CC50 was 4070 nM.

And the TGI (UACC-62; read-out: Log TGI (converted))?
Its TGI is 372 nM.

And the GI50 (M14)?
The GI50 was < 10 nM.

What about the CC50 (M14; [5]) of the same molecule?
Its CC50 is 4270 nM.

What about the TGI (M14; read-out: Log TGI (converted)) of the same molecule?
The TGI was 288 nM.

What about the GI50 (BT-549) of the same molecule?
Its GI50 is 1510 nM.

What about the CC50 (BT-549; [5]) of the same molecule?
Its CC50 is > 100000 nM.

And the TGI (BT-549; read-out: Log TGI (converted))?
Its TGI is 13200 nM.

What about the GI50 (MOLT-4; read-out: GI50) of the same molecule?
The GI50 was < 10 nM.

What about the CC50 (MOLT-4; [5]) of the same molecule?
The CC50 was > 100000 nM.

What about the TGI (MOLT-4; read-out: Log TGI (converted)) of the same molecule?
The TGI was < 10 nM.

And the TGI (MOLT-4; read-out: TGI)?
The TGI was < 10 nM.

What about the GI50 (MOLT-4; read-out: pGI50 (converted)) of the same molecule?
Its GI50 is < 10 nM.

What about the GI50 (HOP-62) of the same molecule?
Its GI50 is < 10 nM.

And the CC50 (HOP-62; [5])?
The CC50 was 7760 nM.

And the TGI (HOP-62; read-out: Log TGI (converted))?
Its TGI is 75.9 nM.

What about the GI50 (SF-539) of the same molecule?
Its GI50 is < 10 nM.

What about the TGI (SF-539; read-out: Log TGI (converted)) of the same molecule?
Its TGI is 158 nM.

And the GI50 [2]?
The GI50 was < 10 nM.

What about the CC50 [2, 5] of the same molecule?
The CC50 was > 100000 nM.

And the TGI ([2]; read-out: Log TGI (converted))?
Its TGI is 363 nM.

And the GI50 (HOP-92)?
The GI50 was 794 nM.

And the CC50 (HOP-92; [5])?
The CC50 was > 100000 nM.

And the TGI (HOP-92; read-out: Log TGI (converted))?
Its TGI is 5130 nM.

And the LC50 (SK-OV-3)?
The LC50 was 93300 nM.

And the GI50 (SK-OV-3; read-out: GI50)?
The GI50 was 2200 nM.

And the TGI (SK-OV-3; read-out: Log TGI (converted))?
Its TGI is 11000 nM.

What about the GI50 (SK-OV-3; read-out: pGI50 (converted)) of the same molecule?
The GI50 was 2750 nM.

And the GI50 (MDA-MB-231)?
The GI50 was 851 nM.

What about the CC50 (MDA-MB-231; [5]) of the same molecule?
The CC50 was 26300 nM.

And the TGI (MDA-MB-231; read-out: Log TGI (converted))?
Its TGI is 3470 nM.

What about the GI50 (KM12) of the same molecule?
Its GI50 is 457 nM.

And the CC50 (KM12; [5])?
Its CC50 is 9550 nM.

What about the TGI (KM12; read-out: Log TGI (converted)) of the same molecule?
Its TGI is 2240 nM.

And the GI50 (RPMI-8226)?
Its GI50 is < 10 nM.

What about the CC50 (RPMI-8226; [5]) of the same molecule?
Its CC50 is > 100000 nM.

What about the TGI (RPMI-8226; read-out: Log TGI (converted)) of the same molecule?
The TGI was 52.5 nM.

What about the GI50 (T47D) of the same molecule?
The GI50 was 3240 nM.

What about the CC50 (T47D; [5]) of the same molecule?
The CC50 was > 100000 nM.

What about the TGI (T47D; read-out: Log TGI (converted)) of the same molecule?
The TGI was > 100000 nM.

What about the GI50 (SF-295 [3]) of the same molecule?
Its GI50 is < 10 nM.

What about the TGI (SF-295 [3]) of the same molecule?
Its TGI is < 10 nM.

What about the GI50 (CCRF-CEM) of the same molecule?
The GI50 was < 10 nM.

What about the CC50 (CCRF-CEM; [5]) of the same molecule?
Its CC50 is > 100000 nM.

What about the TGI (CCRF-CEM; read-out: Log TGI (converted)) of the same molecule?
The TGI was 10000 nM.

And the GI50 (NCI-H460)?
The GI50 was 151 nM.

What about the CC50 (NCI-H460; [5]) of the same molecule?
Its CC50 is > 100000 nM.

What about the TGI (NCI-H460; read-out: Log TGI (converted)) of the same molecule?
The TGI was > 100000 nM.

What about the GI50 (CAKI-1; read-out: GI50) of the same molecule?
The GI50 was < 10 nM.

What about the CC50 (CAKI-1; [5]) of the same molecule?
The CC50 was 550 nM.

And the TGI (CAKI-1; read-out: Log TGI (converted))?
The TGI was < 10 nM.

And the TGI (CAKI-1; read-out: TGI)?
Its TGI is < 10 nM.

What about the GI50 (CAKI-1; read-out: pGI50 (converted)) of the same molecule?
Its GI50 is < 10 nM.

And the GI50 (SF-295 [4])?
Its GI50 is < 10 nM.

And the CC50 (SF-295 [4]; [5])?
The CC50 was < 10 nM.

What about the TGI (SF-295 [4]; read-out: Log TGI (converted)) of the same molecule?
Its TGI is < 10 nM.

And the GI50 (HT-29)?
The GI50 was 1290 nM.

What about the CC50 (HT-29; [5]) of the same molecule?
The CC50 was > 100000 nM.

And the GI50 (U-251)?
Its GI50 is < 10 nM.

And the CC50 (U-251; [5])?
Its CC50 is 32400 nM.

And the TGI (U-251; read-out: Log TGI (converted))?
The TGI was 3980 nM.

— ChEMBL document CHEMBL1142962, “Antiproliferative prenylated stilbenes and flavonoids from Macaranga alnifolia from the Madagascar rainforest” (J Nat Prod, 2007)
